Our source for the inhibition of growth and IC50 values is ChEMBL document CHEMBL2150962, “Antimicrobial rubrolides from a South African species of Synoicum tunicate” (J Nat Prod, 2012).

One test relates to Escherichia coli. As to the kind of experiment: Antimicrobial activity against Escherichia coli O157:H7 at 100 ug/ml. In kind it is functional. Conditions: read-out: GI.
Test [1] deals with Staphylococcus epidermidis. As to the kind of experiment: Antimicrobial activity against Staphylococcus epidermidis ATCC 35984TCC BAA-1721. The class given is functional, organism-based. The method in brief:
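Microtiter broth dilution; S. epidermidis ATCC 35984 grown in tryptic soy broth, inoculum 5 × 10⁵ cfu/mL, 16 h static incubation at 37 °C. Compound tested over 130 - 0.3 μg/mL. Technical duplicates, biological triplicate; percentage inhibition fitted by nonlinear regression to IC50.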

The next test has as its system Staphylococcus aureus. As to the kind of experiment: Antimicrobial activity against methicillin-resistant Staphylococcus aureus ATCC BAA-1720. The class given is functional, organism-based.
The subject of the next test is Enterococcus faecalis. In words: Antimicrobial activity against gentamycin- and vancomycin-resistant Enterococcus faecalis ATCC 700802 at 100 ug/ml. Conditions: read-out: GI. In kind it is functional.

Consider `COc1ccc(/C=C2\OC(=O)C=C2c2ccc(O)cc2)cc1Br`, for which the results for the inhibition of growth at 100 µg/mL in the test with Escherichia coli and in the test with Enterococcus faecalis were 22% and 43%, respectively. The IC50 in test [1] came out at 98 µM; in the test with Staphylococcus aureus, 256 µM.
On the same counts, the results for `O=C1C=C(c2ccc(O)c(Br)c2)/C(=C/c2ccc(O)cc2)O1` are 0%, 16%, 38 µM and 82 µM.
On to `COc1ccc(/C=C2\OC(=O)C=C2c2ccc(O)c(Br)c2)cc1`, for which the inhibition of growth at 100 µg/mL in the test with Escherichia coli is 14%; with Enterococcus faecalis it was 2%. Further, the figures for the half-inhibitory concentration (IC50) (in test [1]; in the test with Staphylococcus aureus) were 42 µM and 360 µM, respectively.
On the same counts, the results for `O=C1C=C(c2ccc(O)c(Br)c2)/C(=C/c2ccc(O)c(Br)c2)O1` are 25%, 2%, 28 µM and 89 µM.
On to `O=C1C=C(c2ccc(O)cc2)/C(=C/c2ccc(O)cc2)O1` [RUBROLIDE E], for which the inhibition of growth at 100 µg/mL with Escherichia coli is 16%; with Enterococcus faecalis it was 89%. The IC50 came out at 21 µM in test [1] and 105 µM in the test on Staphylococcus aureus.
On the same counts, the results for `COc1ccc(/C=C2\OC(=O)C=C2c2ccc(O)cc2)cc1` [RUBROLIDE F] are 15%, 47%, 79 µM and 1010 µM.
